Calls of active or inactive are those of the source. No cut-off for these calls is given here.
Tests used:
Assay type in all cases: cell-based
[1] = Cytotoxicity against rat FRT cells at 12 uM after 24 to 72 hrs by trypan blue staining based assay
Outline: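 Wild-type CFTR FRT cells treated with 12 μM compound, with 12 μM PTC124 as the control. Percentages of live and dead cells and cell proliferation were scored at 24, 48 and 72 h after treatment.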

HeLa = assay: Induction of read through activity at CFTR gene premature termination codon UGA transfected in human HeLa cells assessed as increase in luciferase activity at 12 uM incubated for 24 hrs by steady-glo luciferase reporter gene assay
Outline: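 HeLa cells were transiently transfected with pFLuc-opal (UGA stop) and treated for 24 h at 12 μM, with 12 μM PTC124 as reference. FLuc activity was then measured. pFLuc-WT transfected cells served as the positive control and untreated pFLuc-opal cells as the negative control.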

Homo sapiens = species: Homo sapiens; assay: Induction of mutation read through activity at human CFTR G542X mutant premature termination codon UGA transfected in FRT cells assessed as increase in CFTR protein expression at 12 uM incubated for 24 hrs by DAPI-staining based immunofluorescence microscopic analysis
Outline: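 FRT cells stably carrying pTracer vectors with human G542X-CFTR or WT-CFTR cDNA were exposed to 12 μM compound for 24 h. CFTR was detected by immunofluorescence microscopy, with membrane stained red and nuclei stained with DAPI. Untreated G542X cells served as the negative control.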

| Structure (SMILES) | Activity [1] | Activity (HeLa) | Activity (Homo sapiens) |
| --- | --- | --- | --- |
| O=S(=O)(Oc1ccc(F)cc1F)c1cccc(S(=O)(=O)Oc2ccc(F)cc2F)c1 | Non-Toxic | Active |  |
| COC(=O)c1csc(COc2cc(Cl)cc(Cl)c2)n1 | Non-Toxic | Active | Active |
| COC(=O)c1ccc2nc(-c3cc(Cl)cc(Cl)c3)oc2c1 | Non-Toxic | Active |  |
| O=C(O)c1ccc2nc(-c3ccccc3Cl)[nH]c2c1 | Non-Toxic | Active | Active |
| O=C(O)c1cccc(-c2noc(-c3ccccc3F)n2)c1 [ATALUREN] | Non-Toxic | Active |  |
